Data set [1] can be described thus: Intrinsic clearance in human microsome assessed as rate of metabolism. The data set is classed as ADME. To be noted: microsomes. In a few lines: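 Compound from a DMSO stock was incubated with human liver microsomes. Rate of metabolism is expressed in μL/min/mg.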
For data set [2], the target named is T1, Estrogen receptor (Homo sapiens, UniProt P03372).
T1 sequence (P03372 whole entry): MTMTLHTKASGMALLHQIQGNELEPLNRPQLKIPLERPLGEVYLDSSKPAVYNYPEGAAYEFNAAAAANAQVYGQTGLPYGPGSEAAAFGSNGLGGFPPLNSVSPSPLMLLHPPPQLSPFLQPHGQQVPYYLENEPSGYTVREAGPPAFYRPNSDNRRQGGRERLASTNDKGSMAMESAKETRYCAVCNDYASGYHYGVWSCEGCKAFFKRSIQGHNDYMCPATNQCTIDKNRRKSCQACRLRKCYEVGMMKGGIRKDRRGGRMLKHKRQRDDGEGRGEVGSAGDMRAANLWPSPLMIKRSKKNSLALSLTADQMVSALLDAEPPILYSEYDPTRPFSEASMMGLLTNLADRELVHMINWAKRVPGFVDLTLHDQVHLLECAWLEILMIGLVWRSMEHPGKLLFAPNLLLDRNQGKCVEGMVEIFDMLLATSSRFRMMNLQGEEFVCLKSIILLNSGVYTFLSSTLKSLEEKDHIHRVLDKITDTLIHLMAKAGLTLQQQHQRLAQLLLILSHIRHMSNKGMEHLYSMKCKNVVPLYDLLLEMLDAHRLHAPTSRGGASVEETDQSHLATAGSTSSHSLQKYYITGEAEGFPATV
The experiment in a line: Induction of ERalpha degradation in human MCF7 cells incubated for 18 to 22 hrs by immuno-fluorescence assay. The data set is classed as cell-based.

The nature of data set [3]: Lipophilicity, log D of compound at pH 7.4 by shake-flask method. The class given is physicochemical. To be noted: buffer. In a few lines:
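logD at pH 7.4 was measured by the shake-flask method.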

Data set [4] addresses T1, Estrogen receptor. The experiment in a line: Displacement of fluorescent labelled fluormone ES2 from human recombinant GST tagged ER alpha LBD ( 282 to 595 residues) expressed in baculovirus infected insect cells incubate for 20 mins measured after 1 hr by TR-FRET Lanthascreen assay. In outline:
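ER binding was reported as n ≥ 2 determinations, with SEM within 0.3 log units.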
(Time-resolved FRET reads energy transfer from a long-lived donor to a nearby acceptor.)

A short description of data set [5]: Intrinsic clearance in rat hepatocytes assessed rate of metabolism per 10^6 cells. The class given is ADME, cell-based, Hepatocyte. To be noted: read-out: CLH. In a few lines: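 Compound from a DMSO stock was incubated with isolated rat hepatocytes diluted to 1 × 10^6 cells/mL. Rate of metabolism is expressed in μL/min/10^6 cells.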
Data set [6] addresses T2, Estrogen receptor (Homo sapiens) (UniProt P03372).
T2 sequence (whole entry): T1 sequence (P03372 whole entry)
Briefly: Induction of ERalpha degradation in human MCF7 cells at 0.1 uM incubated for 18 to 22 hrs immuno-fluorescence assay relative to control. The data set is classed as cell-based.

Data set [7] in a line: Fraction unbound in human plasma by equilibrium dialysis method. The data set is classed as ADME, cell-free. In outline:
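Binding was measured by equilibrium dialysis in 10% human plasma, with compound added from a DMSO stock.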
(In general: In equilibrium dialysis free small molecules cross a membrane that holds back macromolecules.)

Data set [8] can be described thus: Volume of distribution at steady state in rat at 0.5 mg/kg or 1 mg/kg, […]. To be noted: in vivo. The class given is ADME, organism-based.
Data set [9] is described as follows: AUC in rat at 1 mg/kg, po. The data set is classed as ADME, organism-based. The arrangement: dose 1 mg/kg. Particulars: in vivo. In a few lines: (§1)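 Rats were given 0.5 mg/kg IV in 5% DMSO:95% hydroxylpropyl β-cyclodextrin or 10% DMA:90% Captisol, and 1 mg/kg orally as a 0.1% HMPC/tween suspension or a 10% DMSO:90% cyclodextrin solution. Plasma clearance, Vdss and half-life came from the IV arm; AUC came from the oral arm; bioavailability F (%) was also reported.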

Data set [10] can be described thus: Half-life in rat at 0.5 mg/kg, iv. The data set is classed as ADME, organism-based. Particulars: in vivo. In outline: as §1
Data set [11] can be described thus: Oral bioavailability in rat at 1 mg/kg. The data set is classed as ADME, organism-based. Particulars: in vivo. In outline: as §1
Data set [12] can be described thus: Clearance in rat plasma at 0.5 mg/kg, iv and 1 mg/kg, po. The data set is classed as ADME, organism-based. In outline: as §1
The nature of data set [13]: Efflux ratio of intrinsic permeability from basolateral to apical side over apical to basolateral side in human Caco2 cells at 7.4:7.4 apical: basolateral pH at 10 uM. The data set is classed as ADME, cell-based. Particulars: Caco-2, pH 7.4.
The target in data set [14] is T2, Estrogen receptor (Homo sapiens). Briefly: Induction of ERalpha degradation in human MCF7 cells at 0.1 uM incubated for 18 to 22 hrs Western blot analysis relative to fulvestrant. The data set is classed as cell-based. In a few lines:
(§2)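 Western blot read-out of ERα protein loss in MCF-7 and CAMA-1 breast cancer cells treated with compound at 0.1 μM. Degradation expressed as percentage relative to fulvestrant.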
On the technique in general: Immunoblotting shows a protein as a band on a membrane.

Data set [15] shares this target. The experiment in a line: Induction of ERalpha degradation in human CAMA-1 cells at 0.1 uM incubated for 18 to 22 hrs Western blot assay relative to fulvestrant. The class given is cell-based. In outline: as §2

For orientation: microsomal CLint means the rate of metabolic loss divided by the concentration. Usually IC50 stands for the concentration needed to halve the response being measured. One may read the logD as lipophilicity at a set pH, counting ionised and neutral species. A low value points to a more hydrophilic compound. The fraction unbound is the share of the substance not bound to proteins or other matrix. Usually AUC stands for concentration integrated over time. A low value points to less exposure. As usually defined, the half-life is how long it takes for the measured level to halve. Lower therefore signals fast loss. As usually defined, the bioavailability is the share of a dose that reaches the circulation, judged against a reference dose that is usually intravenous. Read a high bioavailability as good availability. By efflux ratio is commonly meant the permeability from basolateral to apical divided by that in the opposite direction, in the common usage.

In the case of `C[C@@H]1Cc2c(c(O)cc3[nH]ncc23)[C@@H](c2ccc(NC3CN(CCCF)C3)cn2)N1CC(F)(F)F`, in data set [1], the microsomal CLint stood at 5 µL/min/mg. Also, the IC50 against Estrogen receptor [2] is 126 nM; at Estrogen receptor [4], 39.8 nM. In [3], this molecule registered a logD of 2.3. Moreover, in data set [5], the hepatocyte CLint was 11 µL/min/1e6 cells. For the same molecule, the Activity in data set [6] was more than 80%.
Take `FCCCN1CC(Nc2ccc([C@@H]3c4ccc5[nH]ncc5c4C[C@@H](C(F)F)N3CC(F)F)nc2)C1`: the microsomal CLint in data set [1] amounted to 34 µL/min/mg. Besides, in data set [7], the unbound share (fraction unbound) came to 0.28. Also, in data set [5], the hepatocyte CLint amounted to 32 µL/min/1e6 cells. This molecule came in with an Activity in data set [6] of 97%.
In the case of `C[C@@H]1Cc2c(ccc3[nH]nc(F)c23)[C@@H](c2ncc(NC3CN(CCCF)C3)cc2F)N1CC(F)(F)F`, in [1], the microsomal CLint worked out at 34 µL/min/mg. In data set [8], this molecule registered a Vdss of 17 L/kg. The same molecule registered a free fraction (fraction unbound) in data set [7] of 0.054. In data set [9], this molecule returned an AUC of 0.76 µM·h. In addition, the IC50 at Estrogen receptor [4] was 1.26 nM. This molecule had a half-life in data set [10] of 9.6 h. This molecule also gave a bioavailability in data set [11] of 60%. Moreover, the hepatocyte CLint in [5] is 10 µL/min/1e6 cells. Further, in data set [12], the clearance worked out at 24 mL/min/kg. For the same molecule, the efflux ratio at 10 µM in [13] was 1.4. The molecule further displayed an Activity in [6] of 99%.
On to `C[C@@H]1Cc2c(c(F)cc3[nH]ncc23)[C@@H](c2ccc(NC3CN(CCCF)C3)cn2)N1CC(F)(F)F`, for which the microsomal CLint in [1] stood at 8 µL/min/mg. In data set [7], this molecule registered a fraction unbound of 0.19. Besides, the results for the IC50 on Estrogen receptor [2] and on Estrogen receptor [4] were 5.01 nM and 15.8 nM, respectively. The logD in [3] is 2.7. Further, in data set [5], the hepatocyte CLint is 11 µL/min/1e6 cells. Also, the Activity in data set [6] amounted to 95%.
For the molecule `C[C@@H]1Cc2c(ccc3[nH]ncc23)[C@@H](c2ccc(NC3CN(CCCF)C3)c(F)n2)N1CC(F)(F)F`, the microsomal CLint in data set [1] worked out at 20 µL/min/mg. Further, in data set [8], the Vdss came to 7.7 L/kg. This molecule also came in with an unbound share (fraction unbound) in data set [7] of 0.16. Further, the logD in [3] came out at 3. In addition, the AUC in data set [9] was found to be 0.22 µM·h. Besides, in [10], the half-life was 1.9 h. The bioavailability in data set [11] came to 34%. Moreover, the hepatocyte CLint in data set [5] is 36 µL/min/1e6 cells. In [12], this molecule had a clearance of 65 mL/min/kg. The Activity in data set [6] was determined as 98%.
With `COc1cc2[nH]ncc2c2c1[C@@H](c1ccc(NC3CN(CCCF)C3)cn1)N(CC(F)(F)F)[C@H](C)C2`, the microsomal CLint in data set [1] turned out to be 26 µL/min/mg. For the same molecule, the fraction unbound in data set [7] was determined as 0.32. The IC50 against Estrogen receptor [2] was 2.51 nM; on Estrogen receptor [4] it was 501 nM. The molecule further came in with a pH-dependent lipophilicity (logD) in [3] of 2.4. In data set [5], the hepatocyte CLint is 6 µL/min/1e6 cells. The Activity in data set [6] came to 40%.
For `C[C@@H]1Cc2c(ccc3[nH]nc(F)c23)[C@@H](c2ccc(NC3CN(CCCF)C3)c(F)n2)N1CC(F)(F)F`, the intrinsic metabolic clearance (microsomal CLint) in [1] was 44 µL/min/mg. The fraction unbound in data set [7] came out at 0.068. Besides, the IC50 against Estrogen receptor [2] was 0.0501 nM; on Estrogen receptor [4], 1 nM. The hepatocyte CLint in data set [5] was determined as 10 µL/min/1e6 cells. Also, the Activity in data set [6] is 99%.
As to `C[C@@H]1Cc2c(ccc3[nH]ncc23)[C@@H](c2ncc(NC3CN(CCCF)C3)cc2F)N1CC(F)(F)CF`, in [1], the microsomal CLint was 26 µL/min/mg. Also, the hepatocyte CLint in [5] came out at 55 µL/min/1e6 cells. This molecule also yielded an Activity in data set [6] of 98%.
In the case of `C[C@@H]1Cc2c(ccc3[nH]ncc23)[C@@H](c2ccc(NC3CN(CCCF)C3)cn2)N1CC(F)F`, the microsomal CLint in data set [1] was 28 µL/min/mg. In [6], this molecule came in with an Activity of 99%.
`C[C@@H]1Cc2c(cc(F)c3[nH]ncc23)[C@@H](c2ccc(NC3CN(CCCF)C3)cn2)N1CC(F)(F)F`: the microsomal CLint in data set [1] is 19 µL/min/mg. Besides, the unbound share (fraction unbound) in [7] worked out at 0.14. Besides, the 50% inhibitory concentration (IC50) on Estrogen receptor [2] was 0.2 nM; on Estrogen receptor [4] it was 0.501 nM. In [3], this molecule showed a log distribution coefficient (logD) of 3.2. The hepatocyte CLint in data set [5] came to 20 µL/min/1e6 cells. Also, the Activity in data set [6] is 98%.
Regarding `C[C@@H]1Cc2c(ccc3[nH]ncc23)[C@@H](c2ccc(NC3CN(CCCF)C3)cn2)N1CC(F)(F)F` [CAMIZESTRANT], in [1], the microsomal CLint worked out at 12 µL/min/mg. This molecule yielded a logD in data set [3] of 2.9. The Activity in data set [14] was found to be 95%; in data set [15], 98%; in data set [6], 99%.
For `C[C@@H]1Cc2c(ccc3[nH]ncc23)[C@@H](c2ncc(NC3CN(CCCF)C3)cc2F)N1CC(F)(F)F`, the microsomal CLint in data set [1] is 19 µL/min/mg. Also, the fraction unbound in [7] came out at 0.16. Also, the IC50 against Estrogen receptor [2] was 0.251 nM; on Estrogen receptor [4] it was 2 nM. The molecule further yielded a logD in data set [3] of 3. Moreover, the hepatocyte CLint in data set [5] is 24 µL/min/1e6 cells. The efflux ratio at 10 µM in data set [13] was determined as 7. The Activity in data set [14] worked out at 96%; in data set [15], 98%; in [6] it was 98%.

The values above are taken from ChEMBL document CHEMBL4725497, “Addition of Fluorine and a Late-Stage Functionalization (LSF) of the Oral SERD AZD9833” (ACS Med Chem Lett, 2020).
